Results reported in ChEMBL document CHEMBL1287650, “Structural modification of a specific antimicrobial lead against Helicobacter pylori discovered from traditional Chinese medicine and a structure-activity relationship study” (2010).
Converted amounts (≈) assume the structure as drawn.

How the values were obtained:
Format in all cases: functional
Helicobacter pylori = experiment: Antibacterial activity against Helicobacter pylori SS1 assessed as inhibition of visible growth after 96 hrs by agar dilution method; conditions: SS1, 96 h
How it was run: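 Agar dilution on Columbia Blood Agar Base with 7% defibrinated sheep blood; compounds dissolved in minimal DMSO, two-fold serial dilutions mixed into medium. Inoculum: cells in saline at 10⁸ CFU/mL. Incubated 37 °C, 96 h, 5% O₂/10% CO₂/85% N₂. DMSO-only blank and metronidazole positive control run alongside. MIC = lowest concentration completely inhibiting visible growth.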

Trichophyton rubrum = experiment: Antifungal activity against Trichophyton rubrum after 48 hrs
How it was run: (§1)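 Fungi grown in Sabouraud dextrose broth at 37 °C for 48 h with compounds and positive control dissolved in DMSO; DMSO-only cultures served as blank controls.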

[1] = tested on: Staphylococcus epidermidis; experiment: Antibacterial activity against Staphylococcus epidermidis ATCC 12228 after 18 hrs; conditions: ATCC 12228, 18 h
[2] = Antifungal activity against Saccharomyces sake after 48 hrs; conditions: Saccharomyces sp.; how it was run: as §1
Shigella flexneri = experiment: Antibacterial activity against Shigella flexneri F2a after 18 hrs
Nannizzia gypsea = experiment: Antifungal activity against Microsporum gypseum after 48 hrs; how it was run: as §1
Candida albicans = experiment: Antifungal activity against Candida albicans ATCC 1600 after 48 hrs; conditions: ATCC 1600, 48 h; how it was run: as §1
Micrococcus luteus = experiment: Antibacterial activity against Micrococcus luteus ATCC 9341 after 18 hrs; conditions: ATCC 9341, 18 h
Staphylococcus aureus = experiment: Antibacterial activity against Staphylococcus aureus ATCC 25923 after 18 hrs; conditions: ATCC 25923, 18 h
Pseudomonas aeruginosa = experiment: Antibacterial activity against Pseudomonas aeruginosa ATCC 14502 after 18 hrs; conditions: ATCC 14502, 18 h
Bacillus subtilis = experiment: Antibacterial activity against Bacillus subtilis CMCC 63501 after 18 hrs; conditions: CMCC 63501, 18 h
Escherichia coli = experiment: Antibacterial activity against Escherichia coli ATCC 25922 after 18 hrs; conditions: ATCC 25922, 18 h

Compound	MIC (Helicobacter pylori)	further results
COc1c2occc2c(CCl)c2ccc(=O)oc12	25 µg/mL (≈ 94.5 µM)	–
O=c1cc(CO)c2cc3ccoc3cc2o1	0.78 µg/mL (≈ 3.61 µM)	–
Cc1cc(=O)oc2cc3occc3cc12	0.39 µg/mL (≈ 1.95 µM)	MIC (Trichophyton rubrum): > 64 µg/mL; MIC [1]: > 64 µg/mL; MIC [2]: > 64 µg/mL; MIC (Shigella flexneri): > 64 µg/mL; MIC (Nannizzia gypsea): > 64 µg/mL; MIC (Candida albicans): > 64 µg/mL; MIC (Micrococcus luteus): > 64 µg/mL; MIC (Staphylococcus aureus): > 64 µg/mL; MIC (Pseudomonas aeruginosa): > 64 µg/mL; MIC (Bacillus subtilis): > 64 µg/mL; MIC (Escherichia coli): > 64 µg/mL
Cc1coc2cc3oc(=O)ccc3cc12	12.5 µg/mL (≈ 62.4 µM)	–
COc1ccc(NS(=O)(=O)c2c3ccoc3c(OC)c3oc(=O)ccc23)cc1	> 50 µg/mL	–
O=c1ccc2cc3ccoc3cc2o1 [PSORALEN]	6.25 µg/mL (≈ 33.6 µM)	MIC (Trichophyton rubrum): > 64 µg/mL; MIC [1]: > 64 µg/mL; MIC [2]: > 64 µg/mL; MIC (Shigella flexneri): > 64 µg/mL; MIC (Nannizzia gypsea): > 64 µg/mL; MIC (Candida albicans): > 64 µg/mL; MIC (Micrococcus luteus): > 64 µg/mL; MIC (Staphylococcus aureus): > 64 µg/mL; MIC (Pseudomonas aeruginosa): > 64 µg/mL; MIC (Bacillus subtilis): > 64 µg/mL; MIC (Escherichia coli): > 64 µg/mL
COc1c2occc2c(S(=O)(=O)Nc2ccc([N+](=O)[O-])cc2)c2ccc(=O)oc12	> 50 µg/mL	–
O=c1ccc2cc3cc(Br)oc3cc2o1	6.25 µg/mL (≈ 23.6 µM)	–
CCOc1c2occc2cc2ccc(=O)oc12	> 50 µg/mL	–
O=Cc1cc(=O)oc2cc3occc3cc12	1.56 µg/mL (≈ 7.28 µM)	–
CCN(CC)Cc1cc2cc3ccc(=O)oc3cc2o1	> 50 µg/mL	–
COc1c2occc2c(CNc2ccc([N+](=O)[O-])cc2)c2ccc(=O)oc12	> 50 µg/mL	–
O=c1cc(C(F)(F)F)c2cc3ccoc3cc2o1	12.5 µg/mL (≈ 49.2 µM)	–
COc1c2occc2c(Cl)c2ccc(=O)oc12	> 50 µg/mL	–
CCOCc1c2ccoc2c(OC)c2oc(=O)ccc12	> 50 µg/mL	–
O=c1cc(CBr)c2cc3ccoc3cc2o1	1.56 µg/mL (≈ 5.59 µM)	–
CC(=O)OCc1cc2cc3ccc(=O)oc3cc2o1	> 50 µg/mL	–
COc1c2occc2c(S(=O)(=O)Oc2ccccc2)c2ccc(=O)oc12	> 50 µg/mL	–
CC(=O)OCc1cc(=O)oc2cc3occc3cc12	1.56 µg/mL (≈ 6.04 µM)	–
CCCOCc1c2ccoc2c(OC)c2oc(=O)ccc12	> 50 µg/mL	–
COc1c2occc2c(S(=O)(=O)OC)c2ccc(=O)oc12	> 50 µg/mL	–
CCCc1cc(=O)oc2cc3occc3cc12	12.5 µg/mL (≈ 54.8 µM)	–
CCOC(=O)COc1c2occc2cc2ccc(=O)oc12	> 50 µg/mL	–
COc1c2occc2c(S(N)(=O)=O)c2ccc(=O)oc12	> 50 µg/mL	–
CCN(CC)S(=O)(=O)c1c2ccoc2c(OC)c2oc(=O)ccc12	> 50 µg/mL	–

Compound	MIC (Helicobacter pylori)	further results
CC(=O)Oc1c2occc2cc2ccc(=O)oc12	> 50 µg/mL	–
CCCCOCc1cc2cc3ccc(=O)oc3cc2o1	50 µg/mL (≈ 184 µM)	–
CC(=O)Oc1c2occc2c([N+](=O)[O-])c2ccc(=O)oc12	25 µg/mL (≈ 86.4 µM)	–
CCN(CC)Cc1c2ccoc2c(OC)c2oc(=O)ccc12	> 50 µg/mL	–
COCc1cc2cc3ccc(=O)oc3cc2o1	50 µg/mL (≈ 217 µM)	–
O=c1ccc2cc3cc(Cl)oc3cc2o1	6.25 µg/mL (≈ 28.3 µM)	–
COCc1c2ccoc2c(OC)c2oc(=O)ccc12	> 50 µg/mL	–
O=c1ccc2cc3cc(CCl)oc3cc2o1	> 50 µg/mL	–
O=c1ccc2cc3cc([N+](=O)[O-])oc3cc2o1	3.12 µg/mL (≈ 13.5 µM)	–
CCc1cc(=O)oc2cc3occc3cc12	6.25 µg/mL (≈ 29.2 µM)	–
CCOCc1cc2cc3ccc(=O)oc3cc2o1	> 50 µg/mL	–
COc1ccc(NCc2c3ccoc3c(OC)c3oc(=O)ccc23)cc1	12.5 µg/mL (≈ 35.6 µM)	–
COc1c2occc2c(/N=C/c2ccccc2)c2ccc(=O)oc12	> 50 µg/mL	–
O=c1cc(-c2ccccc2)c2cc3ccoc3cc2o1	12.5 µg/mL (≈ 47.7 µM)	–
O=C(O)COc1c2occc2cc2ccc(=O)oc12	> 50 µg/mL	–
COc1c2occc2cc2ccc(=O)oc12 [METHOXSALEN]	25 µg/mL (≈ 116 µM)	–
O=c1ccc2cc3ccoc3c(O)c2o1 [XANTHOTOXOL]	> 50 µg/mL	–
Cc1c2ccoc2cc2oc(=O)ccc12	12.5 µg/mL (≈ 62.4 µM)	–
COc1c2occc2c([N+](=O)[O-])c2ccc(=O)oc12	1.56 µg/mL (≈ 5.97 µM)	MIC (Trichophyton rubrum): > 64 µg/mL; MIC [1]: > 64 µg/mL; MIC [2]: > 64 µg/mL; MIC (Shigella flexneri): > 64 µg/mL; MIC (Nannizzia gypsea): > 64 µg/mL; MIC (Candida albicans): > 64 µg/mL; MIC (Micrococcus luteus): > 64 µg/mL; MIC (Staphylococcus aureus): > 64 µg/mL; MIC (Pseudomonas aeruginosa): > 64 µg/mL; MIC (Bacillus subtilis): > 64 µg/mL; MIC (Escherichia coli): > 64 µg/mL
O=c1ccc2c([N+](=O)[O-])c3ccoc3c(O)c2o1	25 µg/mL (≈ 101 µM)	–
COc1c2occc2c(Br)c2ccc(=O)oc12	> 50 µg/mL	–
CCCCOCc1c2ccoc2c(OC)c2oc(=O)ccc12	50 µg/mL (≈ 165 µM)	–
COc1c2occc2c(N)c2ccc(=O)oc12	25 µg/mL (≈ 108 µM)	–
Cc1ncc([N+](=O)[O-])n1CCO [METRONIDAZOLE]	0.5 µg/mL (≈ 2.92 µM)	–
